# CHT PAM = human CHT allosteric activation. Q9GZV3. CHT-expressing cells, membrane potential dye, choline EC20; stronger effect = higher value; LV-AA mutant CHT in HEK293 cells. B-score at 10 µM. 0.49% of 310,000 active;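 active = initial fluorescence not abnormally high and integrated response B-score, plate-corrected, over 3 SD above library mean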
# procasp7 counter = activates human procaspase-7, counter-screen for procaspase-3 activators. recombinant procaspase-7, Ac-DEVD-pNA absorbance 405 nm; D23A/D198A/D206A triple mutant, cannot self-cleave; scale: DMSO 0, 5 µM enzyme 100. activation, % at 8.5 µM. 0.093% of 330,000 active. P55210. AID 463210;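 active = percent activation above the screen-wide mean plus 3 SD, cut at about 25% in these data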
# Target sequence (P55210 whole entry D23A/D198A/D206A): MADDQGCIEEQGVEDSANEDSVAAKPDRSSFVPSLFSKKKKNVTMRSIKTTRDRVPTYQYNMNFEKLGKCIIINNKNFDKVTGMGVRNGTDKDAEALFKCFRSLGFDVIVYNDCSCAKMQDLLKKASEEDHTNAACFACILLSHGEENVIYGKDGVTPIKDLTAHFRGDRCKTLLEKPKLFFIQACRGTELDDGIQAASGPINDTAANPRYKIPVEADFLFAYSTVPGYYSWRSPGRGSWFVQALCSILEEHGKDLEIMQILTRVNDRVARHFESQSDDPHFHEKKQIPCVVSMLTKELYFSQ
#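 Replicates: singlicate. Assay system: Procaspase-7 triple mutant (PC-7 D3A). Signal: 405 nm absorbance of p-nitroaniline. Times: 1 h preincubation, 2 h reaction. Buffer or medium: Zinc-free HEPES pH 7.4 with 300 mM NaCl, 0.01% Triton X-100. Also added: DEVD-pNA substrate. Benchmarks: DMSO wells as 0%, DMSO with 5 µM added PC-7 as 100%.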
# proCasp3 act = activators of human procaspase-3 | P42574 | recombinant procaspase-3 D3A, Ac-DEVD-pNA absorbance 405 nm | activation, % at 8.5 µM | 0.11% of 330,000 active | AID 463141;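 active = activation above the mean of all tested compounds plus 3 SD, cut at about 21% in these data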
# Target sequence (P42574 whole entry D9A/D28A/D175A): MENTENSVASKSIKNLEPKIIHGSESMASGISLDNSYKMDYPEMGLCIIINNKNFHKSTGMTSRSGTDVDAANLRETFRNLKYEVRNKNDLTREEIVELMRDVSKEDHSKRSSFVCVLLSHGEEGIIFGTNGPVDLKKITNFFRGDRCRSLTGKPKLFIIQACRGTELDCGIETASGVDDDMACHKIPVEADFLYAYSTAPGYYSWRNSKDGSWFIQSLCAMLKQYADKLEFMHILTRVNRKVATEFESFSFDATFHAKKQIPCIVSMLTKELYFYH
#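 Assay system: Procaspase-3 D3A mutant, all three cleavage aspartates alanine. Buffer or medium: Zinc-free HEPES saline buffer with Triton X-100. Times: 1 h compound preincubation, 2 h substrate hydrolysis at 25 °C. Measured by: 405 nm absorbance of p-nitroaniline, reads at 0 and 120 min. Read-out basis: percent activation relative to control range. Replicates: singlicate.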
# CHT block = human CHT choline transport inhibition | CHT-expressing cells, membrane potential dye, choline response; stronger effect = lower value | B-score at 10 µM | 0.86% of 310,000 active | AID 488975;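 active = B-score over 3 SD under the library average, and starting fluorescence ratio not unusually high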;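 note: choline stimulus applied at its EC90 after an EC20 pre-addition; B-score computed on integrated fluorescence ratio after choline addition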
# CHT block conf = confirmation of human choline transporter CHT inhibitors; shares compounds with CHT block; CHT-expressing cells, choline membrane potential dye; LV-to-AA substituted CHT, HEK293 cells; CHT activity remaining % of control (stronger effect = lower value), % at 10 µM; 70% of 2,400 active;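 active = choline transporter activity left, mean of duplicates at 10 µM, below buffer-only control mean minus 3 SD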;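 note: depolarization triggered by choline at its EC90 following an EC20 pre-addition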
# HEK293 CHT ctr = CHT inhibitor counter-screen hit in parental HEK293 cells; shares compounds with CHT block; membrane potential ratio readout (active if shifted either direction beyond buffer ±3SD; no single direction) at 10 µM; membrane potential dye, choline response; active = decrease or increase beyond buffer ±3SD; 4% of 2,400 active;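 note: parental cells lack the transporter so any hit is non-specific; ratio is peak minus trough fluorescence over baseline after EC90 choline challenge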
# Hits are given with their value; 0 = inactive; - = not tested or not shown. An excerpt weighted towards active compounds, which were near 1.3% of everything screened.
SMILES,CHT PAM,procasp7 counter,proCasp3 act,CHT block,CHT block conf,HEK293 CHT ctr
CCCn1c(C)cc(=O)c2cc(NC(=O)c3ccccn3)ccc21,0,0,0,-5.1,53%,2.8
CCCCCn1c(N)c(-c2nc3ccccc3s2)c2c([N+](=O)[O-])nn(C)c(=O)c21,0,0,0,-6.3,0,0
Cc1ccc(-n2nnc3c(=O)n(CC(N)=O)cnc32)cc1,0,0,0,0,-,-
CC(C)[C@H](NC(=O)c1ccccc1)C(=O)OCC(=O)c1ccc2c(c1)NC(=O)CO2,0,0,0,-9,33%,0
N=c1n(CCN2CCCCC2)c2ccccc2n1CC(=O)c1ccc(Cl)c(Cl)c1,0,0,0,-5.42,0,0
Cc1ccc(-c2noc(CNc3ccccc3)n2)cc1,0,0,0,-5.8,44%,0
COc1cc(C(CC(=O)N2CCCC2)c2c(OC)cc(OC)c3c(-c4ccccc4)cc(=O)oc23)cc(OC)c1OC (stereo not given),0,0,0,0,-,-
CCN(CC(=O)Nc1ccc2c(c1)OCO2)Cc1nc2ccccc2c(=O)[nH]1,0,0,0,0,-,-
COc1ccc([C@@H](C)NC(=O)CCc2nnc(-c3cc(C)on3)o2)cc1,0,0,0,0,-,-
CS(=O)(=O)C1=NN2C(=N)/C(=C\c3ccc(OC(=O)c4ccco4)cc3)C(=O)N=C2S1,0,0,0,-6.8,60%,0
CCc1ccc(NCc2nc(-c3ccccc3)no2)cc1,0,0,0,-5.7,58%,0
O=C(NC1CCCCC1)C(c1ccc2ncccc2c1)N(Cc1cccs1)C(=O)c1cccs1 (stereo not given),0,0,0,-5.5,0,0
NS(=O)(=O)c1ccc(CNC(=O)CNC(=O)c2ccc(Br)o2)cc1,0,0,0,0,-,-
CN(CC(=O)Nc1ccc2c(c1)OCO2)S(=O)(=O)c1cccs1,0,0,0,0,-,-
N#Cc1nc(Cc2cccc3ccccc23)oc1NCCCN1CCOCC1,0,0,0,-5.7,69.1%,0
CCCc1nnc(NC(=O)c2nc(S(=O)(=O)Cc3ccc(C)cc3)ncc2Cl)s1,0,0,0,-7.4,7.6%,0
CN(C)CC1CCCCC1OC(=O)c1ccc(Cl)cc1 (stereo not given),0,0,0,0,-,-
Cc1cc(/C=N/NC(=O)C(=O)N2CCCC2)c(C)n1-c1cccc(Br)c1,0,0,0,-7.4,58%,0
Cc1cccc(C(=O)NCCC(=O)Nc2ccc(C#N)cc2)c1,0,0,0,0,-,-
CC(C)C(=O)Nc1cccc(NC(=O)c2ccc(Cl)cc2Cl)c1,0,0,0,-9.4,43%,0
CCC(=O)Nc1ccc(C(=O)CN2C(=O)NC3(CCOc4ccccc43)C2=O)cc1 (stereo not given),-,0,0,-,-,-
CCOc1ccc(N/N=C(/C#N)C(N)=O)cc1,0,0,0,0,-,-
COc1ccc(N2CCN(CC(=O)c3c(C)n(C)c4ccc(OC)cc34)CC2)cc1,0,0,0,0,-,-
Cc1cccn2c(=O)c(C=O)c(Nc3ccccc3)nc12,0,0,0,0,-,-
O=C(COc1ccccc1)N=C1SC2CS(=O)(=O)CC2N1c1cccc(F)c1 (stereo not given),0,0,0,0,-,-
SMILES,CHT PAM,procasp7 counter,proCasp3 act,CHT block,CHT block conf,HEK293 CHT ctr
Cc1ccc(-n2cc(CN3CCN(Cc4nccn4C)CC3)c(-c3cccc(C)c3)n2)cc1,0,0,0,-5.6,27%,0
Cc1ccc(C)c(OCC(=O)Nc2ccc(S(=O)(=O)Nc3ccccn3)cc2)c1C,0,0,0,-7.2,59.2%,0
CN(C)CCCn1c(=O)n(C2CCCCC2)c(=O)c2c3c(sc21)CCCCC3,0,0,0,-8,36%,0
CCn1c(COc2ccc(OC)cc2)nc2ccccc21,0,0,0,-5.2,0,0
Cn1c(Cc2ccccc2)nnc1SCC(=O)Nc1cccc(S(=O)(=O)NC2=NCCCCC2)c1,0,0,0,0,-,-
CCOC(=O)c1c(/N=C/c2cc([N+](=O)[O-])ccc2O)sc(C)c1C,0,0,0,-5,0,0
O=C(CSc1n[nH]c(-c2cccnc2)n1)Nc1ccccc1,0,0,0,0,-,-
O=C(N/N=C/c1cccc(Oc2ccccc2)c1)c1cccc(Br)c1,0,0,0,0,-,-
Cc1cc(NS(=O)(=O)c2ccc(NC(=S)NC(=O)c3ccc(Cl)cc3Cl)cc2)no1,0,0,0,0,-,-
CC(C)(C)OC(=O)N1CCCN(C(=O)Nc2ccc(C(F)(F)F)cc2)CC1,0,0,0,0,-,-
COC(=O)c1ccc(Nc2cc(C)nc3ccc(C)cc23)cc1,0,0,0,0,-,-
O=C(O)c1cccc(CSc2ncn[nH]2)c1,0,0,0,-6.1,0,0
O=C(CNS(=O)(=O)c1cccc2nsnc12)NCCc1ccccc1,0,0,0,0,-,-
COC(=O)C(Oc1ccc2c(-c3ccc(OC)cc3)cc(=O)oc2c1)c1ccccc1 (stereo not given),0,0,0,-6.17,0,0
Cc1cccc(NS(=O)(=O)c2cccc(C(=O)NCC(c3ccco3)N3CCCCC3)c2)c1 (stereo not given),0,0,0,-6.7,14%,0
CCOC(=O)c1ccccc1NC(=O)c1cccs1,0,0,0,0,-,-
CCCCNS(=O)(=O)c1ccc(NC(=O)c2c(-c3ccccc3Cl)noc2C)cc1,0,0,0,-5,54%,0
C=CCn1c(NC(=O)c2ccccc2Cl)c(C#N)c2nc3ccccc3nc21,0,0,0,-5.8,0,0
O=C(NS(=O)(=O)N1CCCC1)C1=C(N2CCCC2)COC1=O,-,0,0,-,-,-
CCCCCc1cc(=O)oc2c(C(CCN3CCCCC3)c3ccc(OC)cc3)c(OC)cc(OC)c12 (stereo not given),0,0,0,0,-,-
CCOC(=O)CC1C(=O)NCCN1C(=O)COc1ccc(C(C)(C)C)cc1 (stereo not given),0,0,0,0,-,-
CC(C)Sc1sc(C(=O)O)c(-c2ccc(Cl)cc2)c1C#N,0,0,0,-5.7,61%,0
CN1Cc2sc(NC(=S)NC(=O)c3ccccc3)c(C#N)c2CC1(C)C,0,0,0,0,-,-
COc1ccc(C(CNC(=O)c2cccc(S(=O)(=O)Nc3ccc(C)cc3)c2)N2CCCCC2)cc1 (stereo not given),0,0,0,-14,12%,0
O=[N+]([O-])c1ccc(Nc2ccccc2)c2nonc12,0,0,0,-5.98,46.6%,0
CCOCCCN(C)C1CCN(C(=O)c2oc3ccccc3c2NC(=O)c2ccc([N+](=O)[O-])cc2)CC1,0,0,0,0,-,-
COc1cccc(CNC(=O)c2cc(S(=O)(=O)N3CCOCC3)ccc2N2CCCC2)c1,-,0,0,-,-,-
O=C(c1ccc(CN2CCc3ccccc3C2)cc1)N1CCN(c2ccc(F)cc2)CC1,0,0,0,-4.97,0,0
COc1cc(N(C)C)c([N+](=O)[O-])cc1C(=O)NC(C)CNc1ccc([N+](=O)[O-])cc1Cl (stereo not given),0,0,0,-5.6,0,0
